Key:
[1] = tested on: CYP450 isoforms (1A2, 2A6, 2C8, 2C9, 2C19, 2D6, 2E1, 3A4); assay: Cocktail assay of CYP450 isoform activity in pooled human liver microsomes; assay type: in vitro ADME; conditions: pooled HLMs, 100 μM physcion
Procedure, shortened: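 Single-concentration screen in pooled human liver microsomes with the test compound at 100 μM, a blank negative control and typical isoform inhibitors as positive controls. Incubation was in 100 mM potassium phosphate, pH 7.4, with an NADPH-generating system after 3 min pre-incubation. Reactions were stopped with acetonitrile (trichloroacetic acid for CYP2A6), and probe metabolites were quantified by HPLC. Triplicate; one-way ANOVA against the negative control.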

[2] = target: CYP3A4 (Homo sapiens, UniProt P08684); assay: Time-dependent inhibition of CYP3A4 in HLMs; assay type: in vitro ADME
Sequence of CYP3A4 (P08684 whole entry): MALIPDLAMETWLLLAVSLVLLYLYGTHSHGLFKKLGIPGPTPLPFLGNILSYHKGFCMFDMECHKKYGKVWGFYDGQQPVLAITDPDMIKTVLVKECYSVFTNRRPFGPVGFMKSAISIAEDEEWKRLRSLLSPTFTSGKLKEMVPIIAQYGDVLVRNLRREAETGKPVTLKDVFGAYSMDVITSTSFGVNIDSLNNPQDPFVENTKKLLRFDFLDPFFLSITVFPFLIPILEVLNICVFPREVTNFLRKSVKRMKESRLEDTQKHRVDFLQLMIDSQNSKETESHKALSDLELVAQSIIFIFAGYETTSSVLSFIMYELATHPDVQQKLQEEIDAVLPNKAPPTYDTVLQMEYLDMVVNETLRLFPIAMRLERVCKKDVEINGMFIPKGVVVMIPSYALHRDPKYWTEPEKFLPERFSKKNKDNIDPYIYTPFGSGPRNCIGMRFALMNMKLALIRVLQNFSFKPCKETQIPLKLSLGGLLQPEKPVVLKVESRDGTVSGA

[3] = target: CYP2C9 (Homo sapiens, UniProt P11712); assay: Time-dependent inhibition of CYP2C9 in HLMs; assay type: in vitro ADME; conditions: HLMs pre-incubated with physcion 30 min; incubation 5, 10, 15 and 30 min
Sequence of CYP2C9 (P11712 whole entry): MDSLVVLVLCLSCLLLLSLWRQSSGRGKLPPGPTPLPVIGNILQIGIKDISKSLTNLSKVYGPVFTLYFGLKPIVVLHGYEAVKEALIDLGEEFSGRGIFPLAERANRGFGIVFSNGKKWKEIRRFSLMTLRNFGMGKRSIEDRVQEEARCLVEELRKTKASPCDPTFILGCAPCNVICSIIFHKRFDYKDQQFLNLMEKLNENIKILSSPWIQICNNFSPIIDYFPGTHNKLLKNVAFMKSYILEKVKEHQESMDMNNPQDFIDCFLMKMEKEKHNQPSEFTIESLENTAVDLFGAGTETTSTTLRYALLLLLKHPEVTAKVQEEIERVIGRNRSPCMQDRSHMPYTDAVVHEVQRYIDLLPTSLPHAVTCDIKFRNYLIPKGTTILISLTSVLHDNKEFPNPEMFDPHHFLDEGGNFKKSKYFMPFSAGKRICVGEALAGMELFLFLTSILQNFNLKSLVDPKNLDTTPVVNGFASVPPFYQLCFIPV
Procedure, shortened: (§1)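 Two-step format: microsomes were pre-incubated with the test compound for 30 min. A 20 μL aliquot was transferred to a second tube with substrate near Km and started with the NADPH-generating system. Incubations ran 5, 10, 15 and 30 min, were stopped with acetonitrile and centrifuged, and residual activity was measured by HPLC. Triplicate.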

[4] = target: CYP2D6 (Homo sapiens, UniProt P10635); assay: Time-dependent inhibition of CYP2D6 in HLMs; assay type: in vitro ADME; conditions: HLMs pre-incubated with physcion 30 min; incubation 5, 10, 15 and 30 min
Sequence of CYP2D6 (P10635 whole entry): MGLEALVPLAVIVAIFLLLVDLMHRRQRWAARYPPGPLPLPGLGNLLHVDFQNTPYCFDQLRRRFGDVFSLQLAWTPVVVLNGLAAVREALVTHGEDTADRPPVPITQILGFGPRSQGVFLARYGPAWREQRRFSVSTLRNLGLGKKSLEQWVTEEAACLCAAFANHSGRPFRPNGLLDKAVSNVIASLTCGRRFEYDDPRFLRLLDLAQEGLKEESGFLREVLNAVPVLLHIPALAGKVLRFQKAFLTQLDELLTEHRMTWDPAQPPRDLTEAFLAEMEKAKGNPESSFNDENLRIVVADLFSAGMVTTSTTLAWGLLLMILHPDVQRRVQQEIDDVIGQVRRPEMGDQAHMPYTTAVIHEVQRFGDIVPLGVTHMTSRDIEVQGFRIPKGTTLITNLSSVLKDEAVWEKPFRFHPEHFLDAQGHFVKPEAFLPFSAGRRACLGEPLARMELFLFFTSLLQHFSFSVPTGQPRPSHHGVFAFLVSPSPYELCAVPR
Procedure, shortened: as §1

[5] = after rhubarb extract administration; ref Ding et al. [2003]; Xun et al. [2019]; cited from earlier work
[6] = rats; after administration of Semen Cassiae extract; ref Yang et al. [2015]; cited from earlier work

- Inhibitory effect relative to the positive inhibitors of CYP2C9, 2D6 and 3A4 [1]: weaker than the positive inhibitors
- KI (time-dependent inhibition of CYP3A4) ([2]; 0–50 μM physcion, substrate approx. 4-fold Km, 0–30 min): 3.10 µM⁻¹
- Time dependence of CYP3A4 inhibition ([2]; HLMs pre-incubated with physcion 30 min, incubation 5, 10, 15 and 30 min): time-dependent
- Time dependence of CYP2C9 inhibition [3]: not influenced
- Time dependence of CYP2D6 inhibition [4]: not influenced
SMILES: COc1cc(O)c2c(c1)C(=O)c1cc(C)cc(O)c1C2=O [physcion, Physcion]
- Effect on activity of the major CYP450 isoforms ([1]; compared with negative control): Only the activity of CYP2C9, 2D6 and 3A4 was inhibited
- Maximum concentration of physcion [5]: 0.032 µg/mL
- Time at which the maximum concentration was reached [5]: 2 h
- Maximum plasma concentration [6]: 461.85 ± 266.77 ng/mL
- Time of maximum plasma concentration [6]: 0.167 ± 0.002 h

From paper PMC10868446 (Pharmaceutical Biology, 2024)
